Experimental data taken from ChEMBL document CHEMBL4765230, “Discovery of Orally Efficacious Phosphoinositide 3-Kinase δ Inhibitors with Improved Metabolic Stability” (J Med Chem, 2016).

Columns and labels:
[1] = In vivo inhibition of PI3Kdelta in Lewis rat model of Freund's incomplete adjuvant-induced arthritis at 0.3 mg/kg, po bid administered for 7 days at 12 hrs interval starting from day 10 to day 16 post-immunization relative to control; assay type: functional; details: 168 h, time 7 day
Method in brief: (§1)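 CIA Lewis rats dosed orally twice daily for 7 days at 0.3, 1 or 3 mg/kg; blood/plasma drug levels taken on day 7, 12 h after final dose, and related to PI3Kδ inhibition at trough.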

[2] = target: Phosphatidylinositol 4,5-bisphosphate 3-kinase catalytic subunit beta isoform (Homo sapiens, UniProt P42338); experiment: Inhibition of PI3K p110beta in human PC-3 cells assessed as reduction in AKT phosphorylation at S473 residue measured after 2 hrs by TR-FRET analysis; assay type: cell-based
Phosphatidylinositol 4,5-bisphosphate 3-kinase catalytic subunit beta isoform, sequence (P42338 whole entry, canonical isoform): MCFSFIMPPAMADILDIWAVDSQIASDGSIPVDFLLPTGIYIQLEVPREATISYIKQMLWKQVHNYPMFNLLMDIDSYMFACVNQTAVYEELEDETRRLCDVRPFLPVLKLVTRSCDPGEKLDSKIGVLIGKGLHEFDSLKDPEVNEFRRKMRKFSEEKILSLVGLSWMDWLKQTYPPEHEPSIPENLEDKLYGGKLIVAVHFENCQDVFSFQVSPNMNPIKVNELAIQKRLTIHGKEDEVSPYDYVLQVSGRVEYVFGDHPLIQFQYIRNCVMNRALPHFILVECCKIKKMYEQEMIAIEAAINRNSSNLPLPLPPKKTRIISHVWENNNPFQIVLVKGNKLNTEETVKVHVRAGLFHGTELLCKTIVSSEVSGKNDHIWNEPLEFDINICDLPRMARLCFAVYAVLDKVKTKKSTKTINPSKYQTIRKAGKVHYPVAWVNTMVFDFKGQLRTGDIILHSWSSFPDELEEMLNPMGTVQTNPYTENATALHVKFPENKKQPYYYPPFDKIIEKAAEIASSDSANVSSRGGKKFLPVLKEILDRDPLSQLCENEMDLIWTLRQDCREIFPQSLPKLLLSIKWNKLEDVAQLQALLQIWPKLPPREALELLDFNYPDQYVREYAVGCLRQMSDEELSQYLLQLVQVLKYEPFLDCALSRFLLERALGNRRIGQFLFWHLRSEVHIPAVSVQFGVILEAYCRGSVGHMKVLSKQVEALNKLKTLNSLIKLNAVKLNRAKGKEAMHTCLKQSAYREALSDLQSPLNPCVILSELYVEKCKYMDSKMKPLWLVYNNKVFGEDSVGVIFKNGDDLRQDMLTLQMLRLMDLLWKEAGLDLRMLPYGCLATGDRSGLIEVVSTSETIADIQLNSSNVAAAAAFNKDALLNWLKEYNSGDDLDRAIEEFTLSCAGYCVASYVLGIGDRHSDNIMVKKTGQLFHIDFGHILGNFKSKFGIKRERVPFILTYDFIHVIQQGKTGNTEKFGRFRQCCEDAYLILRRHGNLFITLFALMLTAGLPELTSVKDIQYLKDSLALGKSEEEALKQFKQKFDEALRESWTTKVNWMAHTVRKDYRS
Method in brief: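 PC3 cells quiesced 2 h at 37 °C/5% CO2 in DMEM with 0.1% FBS/1% PSG, then plated at 25 000 cells/well onto prespotted compound dilutions and incubated 2 h. Lysates were read for Akt and phospho-Akt S473 by TR-FRET (Eu-cryptate Akt donor, d2 phospho-Akt acceptor). Data normalized to 1 μM wortmannin and DMSO controls; four-parameter fit; triplicate; geometric mean.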

[3] = Cmax in Lewis rat at 5 mg/kg, po administered as single dose measured at 2 hrs; assay type: ADME, organism-based; parameters: route oral, dose 5 mg/kg, time 2 hrs; details: in vivo
Method in brief: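 Female Lewis rats given a single oral dose of 1 or 5 mg/kg; plasma concentration–time profiles determined; mean ± SD, n = 3.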

[4] = Mutagenecity in Salmonella typhimurium by Ames test; assay type: toxicity; details: salmonella enterica subsp. enterica serovar typhimurium
Rattus norvegicus [5] = experiment: Antiarthritic activity in Lewis rat model of Freund's incomplete adjuvant-induced arthritis assessed as inhibition of cartilage damage at 0.3 to 3 mg/kg, po bid administered for 7 days at 12 hrs interval starting from day 10 to day 16 post-immunization by microscopic analysis relative to control; assay type: functional; parameters: scale not given: the % may be the effect or the level left; details: dose 0.3-3 mg/kg, time 7 day
Method in brief: (§2)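 Female Lewis rats with established collagen-induced arthritis dosed orally twice daily for 7 days at 0.3, 1 and 3 mg/kg, starting day 10 after second collagen immunization. Joint histopathology scored for pannus formation, cartilage damage, bone resorption and periosteal bone formation; ED50 derived. n = 8/treatment group, n = 4 normal controls.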

[6] = Inhibition of PI3Kdelta in rat whole blood assessed as reduction in anti-IgD induced B-cell activation by measuring decrease in CD86 surface expression by flow cytometry analysis
Rattus norvegicus [7] = species on record: Rattus norvegicus; experiment: as above
[8] = target: T1, Phosphatidylinositol 4,5-bisphosphate 3-kinase catalytic subunit gamma isoform (Homo sapiens, UniProt P48736); experiment: Inhibition of PI3K p110gamma in human basophil assessed as reduction in fMLP-induced basophil activation in presence of 25% serum by flow cytometry analysis; assay type: tissue-based
T1 sequence (P48736 whole entry, canonical isoform): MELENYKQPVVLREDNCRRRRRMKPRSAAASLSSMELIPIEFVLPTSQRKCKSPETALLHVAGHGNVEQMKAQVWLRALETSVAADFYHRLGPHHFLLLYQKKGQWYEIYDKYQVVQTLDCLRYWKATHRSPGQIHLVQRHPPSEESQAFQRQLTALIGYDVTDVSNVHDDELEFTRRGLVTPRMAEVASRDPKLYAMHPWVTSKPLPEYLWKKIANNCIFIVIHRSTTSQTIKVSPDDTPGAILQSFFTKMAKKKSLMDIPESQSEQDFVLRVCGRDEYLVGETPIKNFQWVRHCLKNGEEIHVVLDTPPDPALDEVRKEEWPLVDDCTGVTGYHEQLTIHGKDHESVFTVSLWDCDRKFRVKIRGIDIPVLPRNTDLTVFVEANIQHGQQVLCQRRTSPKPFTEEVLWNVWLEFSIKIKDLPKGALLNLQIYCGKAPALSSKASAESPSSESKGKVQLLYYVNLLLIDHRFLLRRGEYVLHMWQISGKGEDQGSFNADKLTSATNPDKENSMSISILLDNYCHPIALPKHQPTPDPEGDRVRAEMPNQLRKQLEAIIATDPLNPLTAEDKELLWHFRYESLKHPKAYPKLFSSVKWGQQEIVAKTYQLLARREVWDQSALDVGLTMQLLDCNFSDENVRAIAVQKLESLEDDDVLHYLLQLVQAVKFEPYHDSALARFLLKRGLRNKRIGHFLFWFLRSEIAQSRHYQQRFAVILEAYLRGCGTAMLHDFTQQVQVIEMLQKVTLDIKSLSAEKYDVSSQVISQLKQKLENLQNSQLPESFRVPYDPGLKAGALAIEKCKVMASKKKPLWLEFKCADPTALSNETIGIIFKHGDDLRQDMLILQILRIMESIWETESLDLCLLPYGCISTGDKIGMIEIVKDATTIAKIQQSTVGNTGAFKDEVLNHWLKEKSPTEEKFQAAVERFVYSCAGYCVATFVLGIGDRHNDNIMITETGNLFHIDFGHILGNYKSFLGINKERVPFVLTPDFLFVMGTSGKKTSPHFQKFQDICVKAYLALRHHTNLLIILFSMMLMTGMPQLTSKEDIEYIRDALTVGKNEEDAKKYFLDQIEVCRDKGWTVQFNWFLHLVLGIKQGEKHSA
Method in brief: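 Basophil activation via fMLP (p110γ) in 25% serum or in isolated WBCs in low serum, with increasing compound concentrations. Anti-CD63-FITC/anti-CCR3-PE staining; ≥150 (25% serum) or ≥75 (low serum) CCR3-high basophils gated; % CD63-positive normalized to 0.3% DMSO vehicle; concentration corrected for reagent dilution.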

[9] = Terminal half life in rhesus monkey at 1 mg/kg, iv measured over 24 hrs by LC/MS/MS analysis; assay type: ADME, organism-based, Macaca mulatta; details: in vivo, read-out: beta t1/2 (converted)
Method in brief: (§3)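 Single intravenous dose of 1 mg/kg. Vehicles: rats and dogs 5% ethanol/55% PEG 400/40% water; cynomolgus monkeys 5% ethanol/22% PEG 400/73% water; rhesus monkeys 5% ethanol/25% PEG 400/70% water. Plasma concentration–time data gave Vss and iv half-life. Reported as mean ± SD, n = 3.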

[10] = target: T1, Phosphatidylinositol 4,5-bisphosphate 3-kinase catalytic subunit gamma isoform; experiment: Inhibition of human full length PI3K p110gamma using […] as substrate measured after 30 mins by TR-FRET assay
[11] = Terminal half life in Beagle dog at 1 mg/kg, iv measured over 24 hrs by LC/MS/MS analysis; assay type: ADME, organism-based, Canis lupus familiaris; details: in vivo, read-out: beta t1/2 (converted); method in brief: as §3
[12] = target: T2, Phosphatidylinositol 4,5-bisphosphate 3-kinase catalytic subunit delta isoform (Homo sapiens, UniProt O00329); experiment: Inhibition of PI3K p110delta in human basophil assessed as reduction in anti-FCepsilonR1 mAb-induced basophil activation preincubated for 60 mins followed by anti-FCepsilonR1 mAb stimulation and measured after 25 mins in presence of 25% serum by flow cytometry analysis; assay type: tissue-based
T2 sequence (O00329 whole entry): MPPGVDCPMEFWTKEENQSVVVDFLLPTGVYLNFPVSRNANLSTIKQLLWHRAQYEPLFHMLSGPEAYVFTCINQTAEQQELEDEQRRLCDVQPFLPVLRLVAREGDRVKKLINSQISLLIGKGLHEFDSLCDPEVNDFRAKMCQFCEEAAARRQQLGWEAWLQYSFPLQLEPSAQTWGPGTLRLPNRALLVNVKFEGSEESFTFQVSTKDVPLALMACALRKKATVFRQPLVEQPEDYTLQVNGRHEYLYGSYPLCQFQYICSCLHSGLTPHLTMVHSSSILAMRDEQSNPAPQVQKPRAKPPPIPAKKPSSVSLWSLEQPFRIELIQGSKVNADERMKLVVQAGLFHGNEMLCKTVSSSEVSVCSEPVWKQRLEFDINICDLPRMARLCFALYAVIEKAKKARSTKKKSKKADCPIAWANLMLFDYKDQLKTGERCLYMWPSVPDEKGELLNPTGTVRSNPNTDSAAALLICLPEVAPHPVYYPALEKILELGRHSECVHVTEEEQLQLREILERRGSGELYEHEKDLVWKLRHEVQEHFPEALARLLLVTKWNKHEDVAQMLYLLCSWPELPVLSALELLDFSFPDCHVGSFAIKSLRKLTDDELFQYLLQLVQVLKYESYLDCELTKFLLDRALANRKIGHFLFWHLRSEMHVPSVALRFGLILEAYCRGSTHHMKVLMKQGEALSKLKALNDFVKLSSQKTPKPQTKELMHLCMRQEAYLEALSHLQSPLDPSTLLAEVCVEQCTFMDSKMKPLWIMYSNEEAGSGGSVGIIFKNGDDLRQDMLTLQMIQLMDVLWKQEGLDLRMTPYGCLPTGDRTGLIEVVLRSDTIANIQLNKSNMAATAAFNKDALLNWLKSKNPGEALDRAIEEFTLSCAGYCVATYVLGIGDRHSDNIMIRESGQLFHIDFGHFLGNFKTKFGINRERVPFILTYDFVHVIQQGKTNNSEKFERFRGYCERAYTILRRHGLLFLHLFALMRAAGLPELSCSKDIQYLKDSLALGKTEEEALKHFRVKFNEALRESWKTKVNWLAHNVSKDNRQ

Rattus norvegicus [13] = experiment: Antiarthritic activity in Lewis rat model of Freund's incomplete adjuvant-induced arthritis assessed as inhibition of bone resorption at 0.3 to 3 mg/kg, po bid administered for 7 days at 12 hrs interval starting from day 10 to day 16 post-immunization by microscopic analysis relative to control; assay type: functional; parameters: scale not given: the % may be the effect or the level left; details: dose 0.3-3 mg/kg, time 7 day; method in brief: as §2
[14] = In vivo inhibition of PI3Kdelta in Lewis rat model of Freund's incomplete adjuvant-induced arthritis at 1 mg/kg, po bid administered for 7 days at 12 hrs interval starting from day 10 to day 16 post-immunization relative to control; assay type: functional; details: 168 h, time 7 day; method in brief: as §1

EC50 [2]: 42 nM | Cmax [3]: 1780 nM | EC50 [6]: 1.6 nM | EC90 (Rattus norvegicus [7]): 31.5 nM | EC50 [8]: 581 nM | half-life [9]: 2.45 h | IC50 [10]: 190 nM | half-life [11]: 2.01 h | EC50 [12]: 1.3 nM
Compound: N#Cc1c(N)nc(N)nc1N[C@H](c1nc2c(F)ccc(Cl)c2c(=O)n1-c1cccnc1)C1CC1 [GS-9901]
inhibition in vivo at 0.3 mg/kg [1]: 60% | Activity [4]: Non-Toxic | Activity (Rattus norvegicus [5]): 50% | Activity (Rattus norvegicus [13]): 50% | inhibition in vivo at 1 mg/kg [14]: 80%
